Source: PubChem BioAssay
Rows were chosen to be rich in hits. Some 1.7% of all compounds tested hit in one or more screens of this group.
Rpn11 inh = Rpn11 (human) deubiquitinase inhibition | human 26S proteasome, Ub4-pepOG fluorescence polarization; 20S core pre-blocked with epoxomicin | AID 588493 | O00487 | 360,000 tested, 0.59% active | calls only at 20 µM;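 active = inhibition at 20 µM, scaled to each plate's controls, above about 33%, limit read from the data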
CSN deneddyl inh = inhibitors of human CSN-mediated cullin deneddylation | Purified CSN, SCF-Nedd8-OG deneddylation, fluorescence polarization | Q92905 | inhibition, % at 12.5 µM | 360,000 tested, 0.38% active | AID 651999;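 active = pattern-corrected inhibition above about 35%, with an unprinted fluorescence ratio check between 0.5 and 1.5, limit read from the data, passing the limit was not always enough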;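 also: 0% = enzyme with substrate and 100% = substrate without enzyme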
Target sequence (Q92905 whole entry, looked up, one chain of several): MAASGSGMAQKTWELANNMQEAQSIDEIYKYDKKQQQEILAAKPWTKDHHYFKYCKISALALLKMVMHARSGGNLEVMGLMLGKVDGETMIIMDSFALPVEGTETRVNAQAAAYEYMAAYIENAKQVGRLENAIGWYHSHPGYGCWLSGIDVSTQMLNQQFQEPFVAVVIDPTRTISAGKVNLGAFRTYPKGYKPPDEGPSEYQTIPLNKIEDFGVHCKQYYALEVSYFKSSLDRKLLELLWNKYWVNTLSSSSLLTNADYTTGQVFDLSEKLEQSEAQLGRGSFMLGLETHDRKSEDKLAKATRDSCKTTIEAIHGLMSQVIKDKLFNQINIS
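Assay system: Purified human Csn5 enzyme expressed in HEK293T cells | Amount: Enzyme 0.24 nM | Measured by: Fluorescence polarization readout | Medium: Tris/NaCl/DTT buffer, pH 7.5 | Compound dosing: One concentration, 12.5 µM, 0.25% DMSO | Times: 90 min incubation of compound, enzyme and substrate at room temperature | Control set: no-enzyme wells high, enzyme-with-substrate wells low | Read-out: % inhibition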
IDE inh = cellular human IDE inhibition | 320,000 tested, 0.41% active | P14735 | HEK cells, FAbetaB cleavage, fluorescence polarization | inhibition, % at 5.59 µM;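 active = percent inhibition above the average of all tested compounds plus 3 SD, set per screening campaign, cut at about 16% in these data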;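 also: IDE supplied by intact live HEK cells; FP after avidin binding of uncleaved biotin substrate so inhibition keeps polarization high; 0% = DMSO wells and 100% = 60 µM reference IDE inhibitor Ii1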
IDE cell activ = boosts human insulin-degrading enzyme activity in HEK cells; P14735; FAbeta-B cleavage, fluorescence polarization; 0% vehicle, 100% cell-free pure enzyme wells; activation, % at 5.96 µM; 340,000 tested, 0.073% active;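 active = activation above the mean of all tested compounds plus 3 SD, set per screening campaign, cut at about 17% in these data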
HNF4A DNA FP = change in binding of human HNF4 alpha to DNA; P41235; HNF4a-FITC DNA binding, fluorescence polarization, 1 h; activity change, % at 10 µM; 360,000 tested, 0.3% active; AID 1224865; in the data active = activity change above about 30%, passing the limit was not always enough
TPT1 inh = blocks Candida albicans tRNA 2'-phosphotransferase; recombinant caTPT1, FP RNA substrate dephosphorylation; inhibition, % at 5 µM; 300,000 tested, 0.81% active; AID 1962;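 active = inhibition above the mean of all tested compounds plus 3 SD, set per screening campaign, cut at about 24% in these data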;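 also: plate controls were DMSO alone for no effect and ferristatin control at 100 nM for full effect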
Rpn11 confirm = Rpn11 inhibition confirmation, single concentration; shares compounds with Rpn11 inh; purified human 26S proteasome, Ub4-pepOG fluorescence polarization; proteasome pretreated with epoxomicin; 1,900 tested, 29% active; inhibition, % at 20 µM
MMP-2 inh = counter-screen for RPN11 inhibitors: inhibition of human MMP-2; 1,900 tested, 4% active; AID 602330; shares compounds with Rpn11 inh; recombinant MMP-2, FRET peptide cleavage fluorescence; inhibition, % at 20 µM;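 also: human MMP-2 activated beforehand with APMA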
Thrombin FP = thrombin (bovine) inhibition counter-screen; bovine thrombin cleavage of Ub4-pepOG, fluorescence polarization; 1,900 tested, 13% active; shares compounds with Rpn11 inh; inhibition, % at 20 µM;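 active = mean inhibition at least 40% at 20 µM, or signal 3 deviations below plate average, so some actives read negative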;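 also: plate controls were thrombin with DMSO for no effect and buffer wells lacking thrombin for full effect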
* = called active by the depositor; i = inactive; · = no result given; + = active, no number. Rule as the data show it, unless noted: active = inhibition above about 40%; inactive = the rest.

SMILES | Rpn11 inh | CSN deneddyl inh | IDE inh | IDE cell activ | HNF4A DNA FP | TPT1 inh | Rpn11 confirm | MMP-2 inh | Thrombin FP
FC(F)(F)c1nc(N2CCN(c3ccccc3)CC2)nc2c1CCCCC2 | + | -1.7 | -4.8 | 5.0 | 3.3 | 5.6 | -10.7 | -30.1 | -11.6
CCC1=NN2C(=N)/C(=C/c3c(C)nn(-c4ccccc4)c3Cl)C(=O)N=C2S1 | i | 0.9 | 6.0 | 0.7 | 0.3 | 2.1 | · | · | ·
COc1ccc(C(=O)Nc2nc3nc(-c4ccccc4)cc(=O)n3[nH]2)cc1 | + | 2.1 | · | 8.0 | -26.4 | · | -4.2 | 3.9 | -21.7
CCCCOCCCNCC(=O)Nc1ccc(S(N)(=O)=O)cc1 | i | -4.2 | 3.3 | 4.3 | 0.6 | 0.2 | · | · | ·
CCn1cc(/C=C(\NC(=O)c2ccccc2OC)C(=O)N2CCN(C)CC2)c2ccccc21 | i | -3.5 | 1.3 | -0.2 | 0.1 | -2.7 | · | · | ·
COc1ccc(CCNC(=O)CCN2C(=O)[C@@H]3Cc4ccccc4CN3C2=O)cc1OC | i | -1.9 | 0.7 | 0.9 | 2.4 | -0.1 | · | · | ·
CCN1C[C@@H]2[C@@H]3C(=O)N(Cc4ccccc4)C(=O)[C@@H]3[C@](C)(C(=O)OC)N2C1=NC | i | -0.8 | · | -0.8 | -2.0 | · | · | · | ·
COc1cccc(NC(=O)Cn2c(=O)n(CCC(=O)NCc3ccco3)c(=O)c3ccccc32)c1 | i | 0.5 | 1.9 | 1.6 | 2.6 | 0.1 | · | · | ·
O=C(O)c1cccc(S(=O)(=O)NCCC(c2ccccc2)c2ccccc2)c1 | i | 0.1 | -3.6 | -4.8 | -3.0 | 1.2 | · | · | ·
COc1ccc(CNCc2cn(-c3cccc(F)c3)nc2-c2ccc(C)o2)cc1 | + | 11.9 | -3.6 | 9.2 | 30.7 | 2.7 | 4.4 | -8.9 | -16.4
Cc1ccccc1N=Nc1c(O)[nH]c2ccccc12 | i | -0.9 | 12.4 | · | 1.9 | 9.2 | · | · | ·
CCS(=O)(=O)Nc1cccc(-c2cn3c(n2)SCC3)c1 | i | 6.0 | 6.7 | 4.0 | -3.6 | -0.2 | · | · | ·
COc1ccc(C(=O)N/C(=C\c2ccccc2)C(=O)NC(CCSC)C(=O)O)cc1 (configuration not stated) | i | -3.1 | 7.5 | 4.1 | -0.3 | -4.0 | · | · | ·
Cn1cc(S(=O)(=O)CC(=O)N2CCCc3ccccc32)c2ccccc21 | + | 0.5 | -5.4 | 7.2 | 13.1 | 0.3 | -3.2 | -27.8 | -4.3
COc1ccc(N(C)C(=O)CC2(CC(=O)O)CCCCC2)cc1 | + | -0.8 | 1.1 | 6.2 | 21.2 | -2.0 | -1.6 | -34.2 | 0.1
O=C(Nc1ccc(Oc2ncnc3cc(Cl)ccc23)nc1)c1cccs1 | + | 20.5 | 6.5 | -6.2 | 8.6 | 9.3 | 5.1 | -2.2 | -2.5
COc1cccc(/C=c2\s/c(=C/C(=O)c3ccc(C)cc3)[nH]c2=O)c1OC | i | 9.4 | -1.8 | -5.1 | 2.0 | 4.0 | · | · | ·
Cc1cc(Cl)ccc1Oc1ccccc1C(=O)CC#N | + | -8.7 | 7.4 | 0.9 | -3.1 | 4.3 | 28.4 | 22.2 | 25.1
O=C(NC(=S)Nc1cccc(NC(=S)NC(=O)c2ccccc2)c1)c1ccccc1 | + | 20.1 | · | -6.4 | 12.4 | · | 27.2 | 48.9* | -9.8
CCOCCCNC(=O)/C(C#N)=C/c1ccc([N+](=O)[O-])o1 | + | 5.9 | 2.2 | -10.1 | 0.3 | -0.4 | 18.1 | -30.9 | 18.4
Cn1c(=O)c2c(nc(Oc3ccc4c(c3)OCO4)n2Cc2ccc(Br)cc2)n(C)c1=O | · | · | -3.4 | · | · | -2.1 | · | · | ·
Cc1cc(SCC(=O)NN)c2cc(Br)ccc2n1 | + | 8.5 | 3.6 | -4.2 | 2.8 | 1.1 | 2.7 | -28.4 | -5.0
Cn1c(C(=O)NCCCN2CCCCCC2)cc2c(=O)n(C)c3ccccc3c21 | + | 15.1 | -1.8 | -2.4 | 8.2 | -1.7 | -7.6 | -39.1 | -6.5
